Assay results: publication PMC4144739 (The Journal of Experimental Medicine, 2014)
Entries after “also recorded” stand apart in the source; their conditions may differ.

Key:
[1] = uric acid administration; ref Scott et al., 2002; cited from earlier work
[2] = tested on: inflammasomes in monocytes; conditions: crystals of uric acid; cited from earlier work
[3] = Solubility in physiological buffers; assay type: physicochemical
Amyloid fibril formation = assay type: physicochemical; conditions: physiological buffers; ThT staining; Fig. S1
Summary of the method: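 Hexapeptide (200 µg in 50 µl) was combined with 100 mM MES pH 7.4 and a 1 M solution at the appropriate pH, then incubated at 37°C. ThT (10 µM solution, pre-addition) was added. Fluorescence was read at 485 nm with excitation at 440 nm. Run in triplicate and repeated twice.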

[4] = EAE induced by adoptive transfer of Th17 lymphocytes, clinical signs; assay type: in vivo, mouse (C57BL/6J); conditions: 2 µg daily for 21 d beginning the day after adoptive transfer; groups of 10 mice
Summary of the method: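 Donor female C57BL/6J mice were immunised s.c. with MOG35-55 in CFA. On day 10, spleen and draining lymph node cells were restimulated for 3 d with 10 µg/ml MOG35-55 plus 10 ng/ml IL-23. Cells (15 × 10^6 per mouse) were given i.p. to 9-wk-old female recipients. PBS served as control. Mice were scored daily on a 0–5 scale, with atypical EAE scored separately.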

[5] = tested on: type 1 IFN (murine IFN-α4, 5, 12, and 13; consensus primers); experiment: Type 1 IFN induced in PBCs of healthy C57BL/6 mice; assay type: in vivo, mouse (C57BL/6); conditions: compared with peptides that readily form fibrils
[6] = ref Kurnellas et al., 2013; cited from earlier work

## O=c1[nH]c(=O)c2[nH]c(=O)[nH]c2[nH]1 [uric acid]
[1]
  therapeutic effect in EAE: therapeutic benefit
[2]
  endocytosis and inflammasome induction: endocytosed and induce inflammasomes with subsequent secretion of IL-1β by monocytes

## Ac-VQIVYK-NH2 [Tau 623–628]
[3]
  solubility in physiological buffers: limited solubility in physiological buffers

## SSTNVG [Amylin 28–33]
Amyloid fibril formation
  amyloid fibril formation in vitro: do not readily form fibrils in physiological buffers; also recorded: did not form detectable amounts of fibrils in vitro
[4]
  clinical signs of Th17-induced EAE, 2 µg: therapeutic in Th17-induced EAE
[5]
  type 1 IFN production (summary): stimulated significantly less type 1 IFN production
[6]
  therapeutic effect of polar, nonionizable peptides in active EAE: therapeutic
